Screening data from PubChem.
Pyk2 oligo antag: antagonists of human Pyk2 oligomerization; Q14289; Q293 cells, Pyk2 FERM NanoBiT luminescence; hits give low values; z-score (the deposit names both 25 µM and 10 µM); actives 0.83% (n = 99,000);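 active = Z-score of -3 or lower, scaled per plate to the spread of control and sample wells; inactive = z-score above -3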;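 note: negative z-score means lost luminescence so less FERM oligomerization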
Target sequence (Q14289 whole entry, looked up): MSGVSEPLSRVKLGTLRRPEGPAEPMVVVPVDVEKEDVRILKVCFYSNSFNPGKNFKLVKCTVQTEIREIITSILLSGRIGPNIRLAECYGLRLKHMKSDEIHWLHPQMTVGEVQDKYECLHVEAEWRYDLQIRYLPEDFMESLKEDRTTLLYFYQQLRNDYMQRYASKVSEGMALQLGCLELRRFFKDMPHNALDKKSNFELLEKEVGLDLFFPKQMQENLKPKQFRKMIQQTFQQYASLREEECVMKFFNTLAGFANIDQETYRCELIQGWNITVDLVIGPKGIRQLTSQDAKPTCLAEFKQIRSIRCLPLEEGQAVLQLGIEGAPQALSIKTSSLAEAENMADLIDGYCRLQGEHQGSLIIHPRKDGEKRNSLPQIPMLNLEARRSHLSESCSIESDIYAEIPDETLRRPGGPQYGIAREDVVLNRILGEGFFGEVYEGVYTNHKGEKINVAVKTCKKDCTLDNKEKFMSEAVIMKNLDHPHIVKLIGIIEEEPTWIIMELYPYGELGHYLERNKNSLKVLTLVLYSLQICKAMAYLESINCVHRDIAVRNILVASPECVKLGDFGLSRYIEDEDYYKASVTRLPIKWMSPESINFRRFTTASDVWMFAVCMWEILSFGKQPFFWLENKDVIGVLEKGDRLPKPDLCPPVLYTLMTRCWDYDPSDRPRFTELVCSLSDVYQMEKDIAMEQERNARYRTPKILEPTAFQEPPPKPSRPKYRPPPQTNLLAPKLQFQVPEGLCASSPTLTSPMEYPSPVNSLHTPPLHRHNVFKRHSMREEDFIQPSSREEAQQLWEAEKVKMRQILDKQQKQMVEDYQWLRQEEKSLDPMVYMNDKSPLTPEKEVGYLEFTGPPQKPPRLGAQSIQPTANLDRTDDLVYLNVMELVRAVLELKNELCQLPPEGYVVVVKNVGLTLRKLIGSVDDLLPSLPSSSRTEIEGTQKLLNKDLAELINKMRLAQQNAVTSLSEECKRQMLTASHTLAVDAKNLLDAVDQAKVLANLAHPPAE
HCT116 PTEN-null: suppresses growth of cells with PTEN deletion. HCT116 PTEN-null viability, CellTiter-Glo, 60 h; hits give low values. viability, % at 10 µM. actives 1.2% (n = 140,000). AID 827;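 active = viability at or below a set limit, 4 SD under the median of all tested compounds, cut at about 3.7% in these data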;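 note: PTEN knockout HCT116 line with beta catenin targeted HCT116 as companion control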
HUVEC prolif 384: inhibitors of human endothelial cell proliferation | viability, % at 10 µM (by protocol) | actives 1.1% (n = 86,000) | HUVEC proliferation, CellTiter-Glo luminescence, 72 h; hits give low values | AID 648;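 active = viability at or below 30%; inactive = viability above 30%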;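 note: 100% = median luminescence of DMSO-only cell control wells on each plate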
Fibroblast inh: blocks proliferation of human lung fibroblasts; LL 47 human lung fibroblast viability, ATP luminescence; hits give low values; viability, % at 10 µM; actives 1.1% (n = 85,000); AID 719;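 active = viability at or below 50% in the single dose screen; inactive = viability above 50%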;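 note: compound exposure lasted 72 h before the ATP readout; 100% = median luminescence of untreated cell-only wells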
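test system = LL 47 human lung fibroblasts | amount = 1,150 fibroblasts seeded per well | medium = 15% FBS in IMEM | times = overnight cell rest, 72 h compound treatment at 37 °C | measured by = CellTiter-Glo luminescence measuring cellular ATP | read-out = viability percentage against median untreated-cell control | benchmarks = cell-only wells, no compound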
bCat KO growth: beta-catenin-lacking colon tumor cell growth suppression; HCT116 beta-catenin knockout viability, CellTiter-Glo, 60 h; hits give low values; viability, % at 10 µM; actives 1.5% (n = 140,000);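 active = viability at or under a set limit, the compound median less 4 SD, cut at about 6% in these data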;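 note: 0% = Hyamine 1622 control at 20 µM and 100% = untreated cell control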
H69AR growth 86K: growth inhibitors of human H69AR lung tumor cells | AID 598 | actives 6% (n = 85,000) | viability, % at 10 µM | H69AR lung tumor viability, ATP luminescence, 72 h; hits give low values;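 active = viability at or below 40%; inactive = viability above 40%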;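 note: multidrug resistant small cell line overexpressing MRP-1 efflux transporter; 100% = mean luminescence of untreated control wells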
Starred values were filed as active, the others as inactive; x = not tested or not shown. The sample as a whole holds a higher share of hits than the screen did.

SMILES	Pyk2 oligo antag	HCT116 PTEN-null	HUVEC prolif 384	Fibroblast inh	bCat KO growth	H69AR growth 86K
COc1cc(N=c2c([N+](=O)[O-])nn(-c3ccc4c(c3)OCCO4)n2O)cc(OC)c1	x	0.3*	x	x	0.8*	x
O=C(Nc1ccc(F)cc1)N1CCOCC1	1.05	98.0	89.1	96.6	97.6	105.3
CC1CCN(S(=O)(=O)c2ccc(Cl)cc2)CC1	-0.66	93.7	92.1	93.9	97.7	88.2
Cc1oc2c(c1C(=O)c1ccccc1)C(=O)C(=O)c1ccccc1-2	-2.22	1.5*	3.1*	2.1*	1.2*	1.4*
Cc1ccnc(NS(=O)(=O)c2ccc(NC(=O)c3c(-c4ccccc4Cl)noc3C)cc2)n1	0.28	93.2	98.5	98.0	97.4	86.2
CCC(CC)C(=O)NCCCCc1ccccc1	x	91.0	x	x	92.5	x
O=c1c(-c2ccc3c(c2)OCCO3)coc2cc(O)cc(O)c12	-3.7*	80.6	105.6	96.7	83.2	88.9
C=CCCCCCCCCc1nc(=S)[nH][nH]1	0.25	101.1	94.3	90.6	109.8	20.9*
Cc1nc2c(C)cccc2cc1C(=O)N/N=C/c1cccnc1	1.05	80.8	x	x	82.2	x
O=C(CSc1nc(-c2ccco2)cc(C(F)(F)F)n1)Nc1ccc2c(c1)CCC2	2.04	43.1	57.8	60.3	50.2	21.4*
CCCc1cc(=O)[nH]c(SCC(=O)c2cc(C)n(C(C)COC)c2C)n1 (stereo not given)	-0.23	90.1	93.3	92.6	85.4	88.7
CC1CN(c2nc(-c3ccc(Br)cc3)nnc2-c2ccccc2)CC(C)N1 (stereo not given)	-0.28	1.0*	x	x	0.9*	x
O=C(CCCc1ccccc1)N1CCc2ccccc21	0.43	81.8	93.4	95.3	93.0	95.8
COC(=O)Sc1nc(N2CCOCC2)c2c(c1C#N)CC(C)(C)OC2	-0.62	107.8	80.9	92.3	109.3	47.2
CCn1c(=O)n(CC(=O)NC2CCCC(C)C2C)c(=O)c2ccccc21 (stereo not given)	-0.18	90.3	99.0	93.0	90.6	95.7
CCOc1ccc(/C=C/C(=O)Nc2ccc(C(N)=O)cc2)cc1OC	x	96.8	x	x	100.3	x
COc1cc2c(cc1OC)-c1nnc(-c3ccco3)n1C1(CCCC1)C2	-0.32	93.0	91.6	107.6	88.7	83.2
CCN(CC)CCNC(=O)c1cc2c(-c3ccc(Cl)cc3)nn(C)c2s1	x	1.1*	2.8*	21.3*	1.5*	2.5*
CCS(=O)(=O)Nc1ccc(C2=NN(C(=O)c3ccco3)C(c3ccc(C)cc3)C2)cc1 (stereo not given)	-3.04*	66.7	x	x	75.7	x
CC/C(O)=C1\C(=O)CC(C)(C)CC1=Nc1ccccc1C	x	96.6	x	x	103.9	x
C=CCn1c(SCc2nc3ccccc3nc2C)nnc1-c1ccoc1C	-0.51	85.4	93.6	103.5	90.5	89.2
COc1cccc(-c2nc(N3CC(C)CC(C)C3)c3ccccc3n2)c1O (stereo not given)	1.02	69.4	x	x	76.0	x
N=c1n(Cc2ccccc2)c2ccccc2n1CC(O)COc1ccccc1 (stereo not given)	0.64	1.2*	98.0	56.6	0.9*	14.8*
Cc1ccc(-c2nc(NCCN3CCOCC3)c3ccccc3n2)cc1	-0.58	16.9	77.0	83.8	11.9	44.7
O=C1CSC(=S)N1Cc1cccnc1	1.4	3.2*	51.2	36.5*	3.9*	1.2*
SMILES	Pyk2 oligo antag	HCT116 PTEN-null	HUVEC prolif 384	Fibroblast inh	bCat KO growth	H69AR growth 86K
COc1ccc2cc(CN(C(=O)Nc3ccccc3OC)C3CCCC3)c(=O)[nH]c2c1	0.31	42.4	70.8	88.8	48.1	24.7*
CC(C)N1CC(O)=C(c2nc3ccccc3c(=O)[nH]2)C1=N	0.8	79.1	87.3	99.3	82.4	92.6
O=C(c1ccc2c(c1)N(Cc1ccccc1)C(=O)c1ccccc1S2)N1CCCC1	-2.45	83.1	102.4	96.4	86.7	29.1*
CC(C)(C)c1ccc(CSc2nnc(-c3ccccn3)n2Cc2ccco2)cc1	-2.43	64.3	x	x	69.8	x
Cc1cc(N)n2ncc(-c3ccc(Cl)cc3)c2n1	0.42	51.6	36.2	46.3*	54.7	42.1
COc1ccc(-c2nnc(SCc3c(C)noc3C)n2N)cc1OC	-0.07	104.9	100.6	108.9	94.8	85.5
COc1cccc2c(C)nc(Nc3nc(CSc4nnc(C)s4)cc(=O)[nH]3)nc12	-2.2	71.2	45.8	x	69.2	59.7
CCc1ccc(C2=NNC(=Nc3cccc(S(=O)(=O)N(C)C)c3)SC2)cc1	x	3.9	x	x	3.9*	x
COC(=O)c1cc(NC(=O)c2cccc(C(F)(F)F)c2)c(=O)oc1C/C=N/OCc1cccc(Cl)c1Cl	2.32	90.2	79.0	99.2	107.5	12.6*
CC(=O)Nc1ccc(S(=O)(=O)N2CCOCC2)cc1	-0.01	94.0	103.0	112.9	89.8	94.7
O=C(CCc1ccc(S(=O)(=O)N2CCOCC2)cc1)Nc1nc(COc2ccccc2)cs1	-0.82	37.7	x	x	49.3	x
O=C(CC1(O)C(=O)N(Cc2ccccc2Cl)c2ccccc21)c1ccco1 (stereo not given)	0.15	10.9	68.2	95.5	12.1	14.6*
CCC1CSC(Nc2ccc(C(=O)/C=C/c3ccc(Br)cc3)cc2)=N1 (stereo not given)	x	2.8*	x	x	5.4*	x
Cc1ccc(S(=O)(=O)N2CCN(C(=O)CN3CCOCC3)C2c2ccccc2)cc1 (stereo not given)	-0.25	76.8	79.9	98.5	81.2	7.1*
Cc1ccc2c(c1)c1c3n2CCN(C(=O)C2CC2)C3CCC1 (stereo not given)	x	89.5	103.7	93.3	82.8	90.6
Cc1c(C(=O)Nc2ccc(F)cc2)oc2ccc(S(=O)(=O)N3CCCC3)cc12	x	98.2	94.8	103.2	97.8	70.7
CCn1c(SCC(=O)Nc2nc3ccc(C)cc3s2)nc2c(c1=O)SC(C)C2 (stereo not given)	-3.56*	59.9	91.2	94.8	62.5	55.1
COc1ccccc1C1C(C(C)=O)=C(C)N=c2s/c(=C\c3cc(OC)c(OC)c(OC)c3)c(=O)n21 (stereo not given)	-2.17	73.5	79.7	92.7	81.0	30.4*
O=C1C(=O)c2c(C(=O)c3ccccc3)coc2-c2ccccc21	-3.58*	1.5*	3.2*	35.9*	1.8*	0.5*
N#C/C(=N\Nc1cccc2ccccc12)c1nnc2n1CCCCC2	x	88.9	x	x	95.9	x
Cc1cc(N)n(-c2ccc3ccccc3c2)n1	-1.97	95.9	71.5	98.6	81.2	64.3
CC1(C)Cc2c(C#N)c(N3CCN(C(=O)c4ccccc4)CC3)nc(Cc3ccccc3)c2CO1	-1.53	70.3	83.3	96.8	83.9	29.4*
O=C(Cc1ccccc1)Nc1cccc(N2C(=O)C=CC2=O)c1	x	90.3	x	x	97.5	x
CCOC(=O)C1CCCN(C(=O)Cn2sc3nc(C)cc(C)c3c2=O)C1 (stereo not given)	x	1.7*	93.3	82.6	14.2	1.1*
CCOC(=O)c1c(NC(=O)c2cc(C3CC3)on2)sc2c1CCCC2	x	x	103.3	112.3	x	96.2
